Data reported in ChEMBL document CHEMBL1127446, “Structure-activity relationships of 1,2,4-triazolo[1,5-a] quinoxalines and their 1-deaza analogues imidazo[1,2-a]quinoxalines at the benzodiazepine receptor” (J Med Chem, 1994).

How the values were obtained:
[1] = biological target: GABA-A receptor; anion channel; assay: Binding affinity to BZR receptor on bovine cerebral cortex by [3H]flunitrazepam displacement.; assay type: tissue-based
Outline: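 Compounds first screened at 10 μM, then IC50 from log-probit plots and Ki derived from it. Ki given as mean ± SEM of four determinations.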

[2] = biological target: T1, GABA-A receptor; anion channel (Bos taurus) (UniProt P10063+P08220+P20237+P08219+P10064+P22300); assay: GABA ratio is measured by IC50 (compound)/IC50 (compound at 10 uM GABA; assay type: protein-complex assay
Outline: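 [³H]flunitrazepam (0.2 nM) displacement in bovine brain membranes; IC50 from log-probit plots, measured without and with 10 μM GABA. Ratio = IC50 without GABA / IC50 with GABA, from five independent experiments; compounds dissolved in DMSO.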

[3] = biological target: T1, GABA-A receptor; anion channel (Bos taurus); assay: Binding affinity to BZR receptor of bovine cerebral cortex by [3H]flunitrazepam displacement at 10 uM; assay type: tissue-based
Outline: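 Percent inhibition of specific binding measured with test compound at 10 μM, dissolved in DMSO.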

Compound	Ki [1]	Ratio [2]	inhibition [3]
Oc1nc2ccccc2n2cc(-c3ccccc3)nc12	42.3 nM	1.36	–
COc1ccc(-c2nc3c(O)nc4ccccc4n3n2)cc1	87.8 nM	1.04	–
Oc1nc2ccc(Cl)cc2n2nc(-c3ccsc3)nc12	–	0.8	–
COc1ccc(-c2nc3c(O)nc4ccc(Cl)cc4n3n2)cc1	–	1.03	–
COc1ccc(-c2cn3c(n2)c(O)nc2ccccc23)cc1	56.4 nM	1.21	–
Oc1nc2ccc(Cl)cc2n2nc(-c3cccs3)nc12	–	1.09	–
Oc1nc2ccc(Cl)cc2n2nc(-c3cccc(F)c3)nc12	32.8 nM	0.82	–
Oc1ccc(-c2nc3c(O)nc4ccccc4n3n2)cc1	67.5 nM	0.9	–
Oc1nc2ccccc2n2nc(-c3ccco3)nc12	71.2 nM	1.05	–
Cn1c(=O)c2nc(-c3ccccc3)cn2c2ccccc21	–	–	2%
Oc1ccc(-c2nc3c(O)nc4ccc(Cl)cc4n3n2)cc1	29.8 nM	0.88	–

Further compounds by falling Ki [1], results first:

Ki [1]	Ratio [2]	inhibition [3]	Compound
21.8 nM	0.92	–	Oc1nc2ccccc2n2nc(-c3cccs3)nc12
17.4 nM	–	–	O=c1[nH]c2ccc(Cl)cc2n2nc(-c3cccs3)nc12
15.9 nM	–	–	O=c1[nH]c2ccc(Cl)cc2n2nc(-c3ccsc3)nc12
15.9 nM	1.13	–	Oc1nc2ccccc2n2cc(-c3cccs3)nc12
14.5 nM	0.67	–	Oc1nc2ccc(Cl)cc2n2nc(-c3ccco3)nc12
13.2 nM	0.77	–	Oc1nc2ccc(Br)cc2n2nc(-c3ccco3)nc12
9.8 nM	0.84	–	Oc1nc2ccc(Cl)cc2n2nc(-c3ccoc3)nc12
8.9 nM	1.04	–	Oc1nc2ccccc2n2nc(-c3ccccc3F)nc12
5.4 nM	–	–	COc1ccc(-c2nc3c(=O)[nH]c4ccc(Cl)cc4n3n2)cc1
2.9 nM	0.77	–	Oc1nc2ccc(Cl)cc2n2nc(-c3ccccc3F)nc12
